This passage reports inhibition and IC50 results from ChEMBL document CHEMBL1145927 (J Med Chem, 2003).

For assay [1], the target named is T1, Prostaglandin G/H synthase 1 (Homo sapiens, UniProt P23219). Briefly: In vitro average percent Inhibition of […] Prostaglandin G/H synthase 1 (COX-1) at a concentration of 100 uM determined by human whole blood (HWB) assay.
Assay [2] concerns the target T2, Prostaglandin G/H synthase 2 (Homo sapiens) (UniProt P35354).
T2 sequence (whole entry): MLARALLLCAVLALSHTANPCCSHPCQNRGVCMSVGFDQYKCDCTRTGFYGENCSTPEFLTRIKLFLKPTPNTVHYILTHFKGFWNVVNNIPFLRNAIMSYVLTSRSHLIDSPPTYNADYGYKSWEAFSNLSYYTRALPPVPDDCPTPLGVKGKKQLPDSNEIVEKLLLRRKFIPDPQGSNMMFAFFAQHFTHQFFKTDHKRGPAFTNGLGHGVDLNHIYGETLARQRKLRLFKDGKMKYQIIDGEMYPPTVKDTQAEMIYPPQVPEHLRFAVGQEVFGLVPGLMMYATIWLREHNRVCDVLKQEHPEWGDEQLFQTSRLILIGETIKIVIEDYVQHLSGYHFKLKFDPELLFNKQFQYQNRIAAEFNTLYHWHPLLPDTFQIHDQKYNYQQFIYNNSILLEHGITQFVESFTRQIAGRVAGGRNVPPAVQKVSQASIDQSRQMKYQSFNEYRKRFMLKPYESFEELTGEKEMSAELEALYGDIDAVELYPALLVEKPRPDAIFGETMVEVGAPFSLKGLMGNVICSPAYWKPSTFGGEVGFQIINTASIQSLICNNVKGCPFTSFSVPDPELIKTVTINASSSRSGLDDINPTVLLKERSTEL
Briefly: In vitro average percent Inhibition of Prostaglandin G/H synthase 2(COX-2) at a concentration of 1 uM determined in human whole blood by human whole blood (HWB) assay. The format is tissue-based. In outline: (§1)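 Heparinized whole blood from male or female donors free of aspirin/NSAIDs for 14 days, 1 mL aliquots pre-warmed 15 min at 37 °C, 5% CO2; compound in DMSO, duplicate wells; COX-2 induced by E. coli LPS added 4.5 h later, incubated 5 h; stopped on ice with 2 mM EGTA; plasma methanol-extracted, TXB2 by EIA; average of two donors.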

Assay [3] has as its target T2, Prostaglandin G/H synthase 2 (Homo sapiens). Briefly: In vitro average percent Inhibition of Prostaglandin G/H synthase 2 (COX-2) at a concentration of 10 uM determined by human whole blood (HWB) assay. The method, boiled down: as §1
The target in assay [4] is T1, Prostaglandin G/H synthase 1. Briefly: In vitro average percent uM in human whole blood by human whole blood assay. It counts as tissue-based. As to conditions: concentration not given here.
Assay [5] deals with T2, Prostaglandin G/H synthase 2 (Homo sapiens). As to conditions: at 1 µM.
Assay [6] has the same target. To be noted: Blood; at 1 µM.
Assay [7] concerns the target T3, Prostaglandin G/H synthase 1 (Ovis aries) (UniProt P05979).
T3 sequence (whole entry): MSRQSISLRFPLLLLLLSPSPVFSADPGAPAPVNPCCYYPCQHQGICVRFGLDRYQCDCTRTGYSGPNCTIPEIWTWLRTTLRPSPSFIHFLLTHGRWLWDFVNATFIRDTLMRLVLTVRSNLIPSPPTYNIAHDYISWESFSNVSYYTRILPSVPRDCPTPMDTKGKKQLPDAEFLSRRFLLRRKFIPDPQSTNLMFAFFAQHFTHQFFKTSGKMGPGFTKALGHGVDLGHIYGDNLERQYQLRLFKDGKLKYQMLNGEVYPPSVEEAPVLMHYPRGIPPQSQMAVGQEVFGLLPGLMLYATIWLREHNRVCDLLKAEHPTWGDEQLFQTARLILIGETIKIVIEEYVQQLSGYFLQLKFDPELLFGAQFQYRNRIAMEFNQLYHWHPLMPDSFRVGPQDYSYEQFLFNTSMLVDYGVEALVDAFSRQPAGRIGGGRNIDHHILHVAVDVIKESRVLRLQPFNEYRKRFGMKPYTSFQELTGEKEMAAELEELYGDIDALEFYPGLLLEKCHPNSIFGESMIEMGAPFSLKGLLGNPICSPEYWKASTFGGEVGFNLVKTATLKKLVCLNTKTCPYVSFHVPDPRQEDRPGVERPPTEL
As to the kind of experiment: Compound was tested for in vitro inhibition of recombinant ovine Prostaglandin G/H synthase 1 (COX-1) at a concentration of 100 uM. In outline: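 Supplied recombinant ovine COX-1 (5 units) preincubated 2 min at 25 °C in 0.1 M Tris-HCl pH 8.0 with 5 mM EDTA, 2 mM phenol and heme; compound or DMSO added, 20 min at 25 °C; started with 10 mM arachidonic acid stock, 2 min at 37 °C; stopped with HCl, SnCl2 reduction; prostaglandins by EIA; percent inhibition versus solvent control.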

For assay [8], the target named is T2, Prostaglandin G/H synthase 2 (Homo sapiens). As to conditions: Blood; at 10 µM.
For assay [9] the target is unchanged. To be noted: at 10 µM.
Assay [10] has as its target T1, Prostaglandin G/H synthase 1. Briefly: In vitro average percent Inhibition of inhibition of Prostaglandin G/H synthase 1 (COX-1) at a concentration of 100 uM in human whole blood by human whole blood assay. It counts as tissue-based.
The target in assay [11] is T2, Prostaglandin G/H synthase 2 (Homo sapiens). Briefly: In vitro average percent Inhibition of Prostaglandin G/H synthase 2 (COX-2) at a concentration of 1 uM determined in human whole blood by human whole blood assay. The format is tissue-based. In outline: as §1
Assay [12] shares this target. As to the kind of experiment: In vitro average percent Inhibition of Prostaglandin G/H synthase 2 (COX-2) at a concentration of 10 uM determined in human whole blood by human whole blood assay. It counts as tissue-based. The method, boiled down: as §1
Assay [13] deals with T1, Prostaglandin G/H synthase 1. To be noted: at 100 µM.
The target is the same in assay [14]. Briefly: In vitro average percent inhibition of human prostaglandin G/H synthase 1 (COX-1) at a concentration of 100 uM. In outline:
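Supplied recombinant human COX-1 (5 units) preincubated 2 min at 25 °C in 0.1 M Tris-HCl pH 8.0 with 5 mM EDTA, 2 mM phenol and heme; compound or DMSO added, 20 min at 25 °C; started with 10 mM arachidonic acid stock, 2 min at 37 °C; stopped with HCl, SnCl2 reduction; prostaglandins by EIA; percent inhibition versus solvent control.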

The target is the same in assay [15]. Briefly: Compound was tested for the inhibition of human Prostaglandin G/H synthase 1 (COX-1) in human whole blood. It counts as tissue-based.
For assay [16], the target named is T4, Prostaglandin G/H synthase 2 (Homo sapiens, UniProt P35354).
T4 sequence (P35354 whole entry): T2 sequence (whole entry)
As to the kind of experiment: Compound was tested for the inhibition of recombinant human Prostaglandin G/H synthase 2 (COX-2).

Assay [17] addresses T1, Prostaglandin G/H synthase 1. Briefly: Compound was tested for the inhibition of recombinant human Prostaglandin G/H synthase 1 (COX-1).
Assay [18] has the same target. As to the kind of experiment: In vitro average percent Inhibition of Prostaglandin G/H synthase 1 (COX-1) at a concentration of 100 uM determined in human whole blood by human whole blood (HWB) assay. The format is tissue-based.
Assay [19] concerns the target T4, Prostaglandin G/H synthase 2. As to the kind of experiment: Compound was tested for the inhibition of human Prostaglandin G/H synthase 2 (COX-2) in human whole blood. The format is tissue-based.
Assay [20] deals with T1, Prostaglandin G/H synthase 1. Briefly: In vitro average percent Inhibition of Prostaglandin G/H synthase 1 (COX-1) at a concentration of 100 uM in human whole blood by human whole blood assay. The format is tissue-based.
The target in assay [21] is T4, Prostaglandin G/H synthase 2. Briefly: Compound was tested for the inhibition of recombinant human Prostaglandin G/H synthase 2 (COX-2) by enzyme Assay.
The target in assay [22] is T1, Prostaglandin G/H synthase 1. Briefly: Compound was tested for in vitro inhibition of recombinant human Prostaglandin G/H synthase 1 (COX-1) by enzyme Assay.
Assay [23] has the same target. Briefly: Compound was tested for in vitro Prostaglandin G/H synthase 1 (COX-1) idetermined in human whole blood by human whole blood assay. It counts as tissue-based. In outline: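 Heparinised (20 U/mL) whole blood from non-fasted donors free of aspirin/NSAIDs for 14 days, 1 mL aliquots, pre-warmed 15 min at 37 °C, 5% CO2 on a rotating shaker. DMSO-diluted compound added in duplicate; incubation ended 30 min after A23187 by ice and 2 mM EGTA (final). Plasma methanol-extracted, TXB2 by EIA; average of two donors.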

Assay [24] shares this target. Briefly: In vitro average percent Inhibition of Prostaglandin G/H synthase 1 (COX-1) at a concentration of 100 uM determined in human whole blood assay by human whole blood (HWB) assay. The format is tissue-based.
In assay [25] the target is T2, Prostaglandin G/H synthase 2 (Homo sapiens). Briefly: In vitro average percent Inhibition of Prostaglandin G/H synthase 2 (COX-2) at a concentration of 10 uM determined human whole blood by human whole blood (HWB) assay. In outline:
as §1

Usually inhibition stands for the drop in the measured response relative to a control, in per cent. As usually defined, the IC50 is the concentration that inhibits the measured activity by half.

T1 sequence (P23219 whole entry): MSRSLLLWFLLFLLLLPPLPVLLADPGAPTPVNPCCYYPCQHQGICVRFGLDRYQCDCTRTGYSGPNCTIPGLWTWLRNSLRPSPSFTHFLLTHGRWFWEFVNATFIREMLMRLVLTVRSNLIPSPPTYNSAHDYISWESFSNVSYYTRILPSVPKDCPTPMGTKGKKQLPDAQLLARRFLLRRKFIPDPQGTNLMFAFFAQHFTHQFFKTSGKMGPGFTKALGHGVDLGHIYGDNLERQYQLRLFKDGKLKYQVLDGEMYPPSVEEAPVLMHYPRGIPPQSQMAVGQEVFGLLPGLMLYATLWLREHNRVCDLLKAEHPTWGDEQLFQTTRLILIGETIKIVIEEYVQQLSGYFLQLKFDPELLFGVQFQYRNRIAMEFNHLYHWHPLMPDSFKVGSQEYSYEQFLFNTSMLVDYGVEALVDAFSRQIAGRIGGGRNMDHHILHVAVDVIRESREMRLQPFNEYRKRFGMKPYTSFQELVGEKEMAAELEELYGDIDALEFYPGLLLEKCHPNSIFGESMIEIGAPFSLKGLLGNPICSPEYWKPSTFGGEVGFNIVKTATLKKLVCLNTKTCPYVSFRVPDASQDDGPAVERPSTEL

As to `CS(=O)(=O)c1ccc(-c2cc3c(cc2-c2cc(F)cc(F)c2)OCO3)cc1`, the inhibition in assay [1] worked out at 65%; in [2] it was 0%; in assay [3], 35%.
Take `Cc1cccc(C(=O)c2cc3c(cc2-c2ccc(S(C)(=O)=O)cc2)OCO3)c1`: the inhibition was 95% in assay [4]; 10% in assay [5]; 40% in assay [6]; 0% in assay [7]; 85% in assay [8]; 40% in assay [9].
For `CS(=O)(=O)c1ccc(-c2cc3c(cc2Cc2cc(F)cc(F)c2)OCO3)cc1`, the inhibition in assay [10] was 70%; in assay [5], 90%; in [6] it was 15%; in assay [7], 15%; in assay [8], 40%; in assay [9], 90%.
Turning to `CS(=O)(=O)c1ccc(-c2cc3c(cc2CCCc2ccccc2)OCO3)cc1`, the inhibition in assay [11] came to 15%; in [12] it was 35%; in assay [13], 10%; in [5], 15%; in [14], 65%; in assay [9] it was 0%.
For `NS(=O)(=O)c1ccc(-c2cc3c(cc2Cc2ccccc2)OCO3)cc1`, the inhibition was 90% in assay [13], 85% in assay [5], 90% in assay [9] and 90% in [18]. Besides, the values for the IC50 in assay [15], in assay [16] and in assay [17] were 60 µM, 0.05 µM and 25 µM, respectively.
For the molecule `CS(=O)(=O)c1ccc(-c2cc3c(cc2C(=O)c2cccc(F)c2)OCO3)cc1`, the results for the IC50 in [19] and in [15] were 1 µM and 20 µM, respectively. This molecule also had an inhibition in assay [14] of 50%.
With `Cc1ccc(Cc2cc3c(cc2-c2ccc(S(C)(=O)=O)cc2)OCO3)cc1`, the inhibition in assay [5] stood at 50%; in assay [6] it was 0%; in assay [7], 25%; in [8], 10%; in [20] it was 45%; in assay [9], 80%.
As for `COc1cc(Cc2cc(F)cc(F)c2)c(-c2ccc(S(C)(=O)=O)cc2)cc1OC`, the inhibition amounted to 15% in assay [3] and 0% in assay [18].
For `CS(=O)(=O)c1ccc(-c2cc3c(cc2Cc2cc(F)cc(F)c2)OCCO3)cc1` the same measures were 40% and 70%.
As for `CS(=O)(=O)c1ccc(-c2cc3c(cc2C=C2CCCCC2)OCO3)cc1`, the IC50 is 0.07 µM in assay [21] and more than 100 µM in assay [22]. Also, the inhibition in [13] amounted to 0%; in [5], 90%; in [14], 50%; in assay [9], 90%.
As to `CS(=O)(=O)c1ccc(-c2cc3c(cc2C=C2CCCCCC2)OCO3)cc1`, the inhibition was found to be 100% in [5], 0% in [7], 35% in [14] and 100% in assay [9]. Also, the IC50 in [16] is 0.2 µM; in [17], more than 100 µM.
Turning to `CS(=O)(=O)c1ccc(-c2cc3c(cc2Cc2ccccc2)OCO3)cc1`, the IC50 in [19] came to 10 µM; in assay [23] it was 60 µM. For the same molecule, the inhibition in assay [13] is 0%; in assay [5], 85%; in [8], 50%; in assay [14] it was 65%; in assay [9], 85%.
Consider `CS(=O)(=O)c1ccc(-c2ccccc2C=C2CCCCC2)cc1`, for which the inhibition in assay [24] came to 60%.
For the molecule `CS(=O)(=O)c1ccc(-c2ccccc2C(=O)c2cccc(F)c2)cc1`, the inhibition worked out at 40% in [25] and 45% in assay [18].
